SKKanGAS inh: SKKanGAS growth inhibition | S. pyogenes SKKanGAS, kanamycin growth, BacTiter-Glo, 6 h | inhibition, % at 7.5 µM | 300,000 compounds, 1.3% hits | AID 1662;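 active means mean replicate score, as percent of positive control median, at least 50; inconclusive means mean below 50 but one replicate at or above 50; inactive means mean and every replicate below 50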;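 further: strain carries kanamycin resistance gene driven by streptokinase promoter and grows in 40 µg/ml kanamycin; loss of luminescence reflects streptokinase promoter inhibition or plain growth inhibition; 0% = median of DMSO wells and 100% = positive control at its reference dose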
Beta cell apopt: beta cell apoptosis inhibition | protection from apoptosis, % (concentration not given with the values) | INS-1E cytokine-induced death, ATP luminescence, 48 h; percent of positive-control rescue, neutral wells zero | 300,000 compounds, 0.8% hits | AID 435005;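 active means Every replicate reaches about 75%, or at least half do and their mean reaches it too, limit read from the data; inconclusive means At least half of replicates reach the limit but their mean does not; inactive means Under half of replicates reach the limit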;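 further: 0% = cytokine-treated negative control wells and 100% = positive control rescue; higher means more ATP so stronger rescue from cytokine killing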
UPR XBP1 act: activators of adaptive arm of unfolded protein response (XBP1). CHO-XBP1 luciferase reporter, IRE1-XBP1 UPR activation, luminescence; percent of tunicamycin response, DMSO as zero. activation, % at 20 µM. 330,000 compounds, 0.33% hits;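 active means versus positive control, 20 µM dose yields 30% or more activation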;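 further: 100% = tunicamycin at 10 µg/mL and 0% = DMSO only wells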
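Material: CHO-XBP1 cells stably carrying IRE1-XBP1-driven luciferase reporter / Amount: 1000 cells per well / Compound: 20 µM, 1% DMSO / Times: 6 h treatment, 37 °C / Detection: luciferase luminescence / Measure: % activation of reporter signal versus tunicamycin and DMSO controls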
CSC inhib: blocks cancer stem cells; AID 2717; inhibition, % at 7.5 µM; 300,000 compounds, 1.1% hits; cancer stem cell-like cells viability, luminescence; in the data active means inhibition above about 75%; inconclusive means no clear call, values can overlap the other calls; tested in HMLE shEcad cells
Mdm2 MdmX PPI: human Mdm2/MdmX binding inhibition | O15151+Q00987 | SaOS-2 split-luciferase Mdm2/MdmX complementation, luminescence | inhibition, % at 8 µM | 330,000 compounds, 3% hits;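 active means inhibition of at least 50% at 8 µM in the primary screen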
Target sequence (O15151 whole entry, looked up): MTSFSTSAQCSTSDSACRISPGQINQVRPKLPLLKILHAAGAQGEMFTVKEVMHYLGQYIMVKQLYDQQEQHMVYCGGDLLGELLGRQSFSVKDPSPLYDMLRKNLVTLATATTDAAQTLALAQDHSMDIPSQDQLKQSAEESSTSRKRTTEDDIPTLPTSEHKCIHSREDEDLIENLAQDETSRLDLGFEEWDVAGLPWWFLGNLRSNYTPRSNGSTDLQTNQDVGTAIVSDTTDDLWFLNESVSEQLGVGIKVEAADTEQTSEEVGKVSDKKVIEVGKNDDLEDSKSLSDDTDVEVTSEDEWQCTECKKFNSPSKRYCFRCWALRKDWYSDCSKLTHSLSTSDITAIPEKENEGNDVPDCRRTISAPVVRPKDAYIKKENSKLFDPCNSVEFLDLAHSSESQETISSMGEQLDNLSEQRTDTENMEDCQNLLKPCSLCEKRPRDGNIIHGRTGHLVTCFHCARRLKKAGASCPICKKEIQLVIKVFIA
Target sequence (Q00987 whole entry, looked up): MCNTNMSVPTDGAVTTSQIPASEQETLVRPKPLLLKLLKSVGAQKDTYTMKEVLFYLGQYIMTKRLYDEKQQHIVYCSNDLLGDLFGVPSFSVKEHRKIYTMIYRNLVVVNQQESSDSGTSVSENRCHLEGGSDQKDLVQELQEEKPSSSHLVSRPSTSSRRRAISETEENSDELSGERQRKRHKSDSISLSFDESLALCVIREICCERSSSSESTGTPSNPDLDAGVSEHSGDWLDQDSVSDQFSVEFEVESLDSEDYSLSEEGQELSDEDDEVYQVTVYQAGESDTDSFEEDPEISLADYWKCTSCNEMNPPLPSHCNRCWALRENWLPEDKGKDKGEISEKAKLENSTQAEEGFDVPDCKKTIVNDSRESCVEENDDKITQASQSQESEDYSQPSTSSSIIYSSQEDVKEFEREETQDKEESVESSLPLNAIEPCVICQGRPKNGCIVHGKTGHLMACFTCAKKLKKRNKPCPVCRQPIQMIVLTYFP
UPR CHOP act: activators of apoptotic arm of unfolded protein response (CHOP); CHO-CHOP luciferase reporter, UPR activation, luminescence; percent of tunicamycin response over DMSO baseline; activation, % at 10 µM; 330,000 compounds, 0.34% hits; AID 449763;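 active means at 10 µM dose, activation of 40% or more, normalized to positive control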;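 further: 100% = tunicamycin at 10 µg/mL and 0% = DMSO alone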
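Test system: CHO-CHOP cells, stable luciferase reporter of PERK-eIF2a-CHOP signalling | Quantity: 500 CHO-CHOP cells per well | Buffer or medium: F12 plus 10% serum | Compound dosing: 10 µM single point, 0.5% DMSO | Schedule: 6 h compound treatment, 37 °C | Signal: Luciferase luminescence | Control set: Tunicamycin high control, DMSO low control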
Mdm2 MdmX conf: confirmation of human Mdm2/MdmX interaction inhibitors | shares compounds with Mdm2 MdmX PPI | Mdm2-MdmX binding, luminescent assay | inhibition, % at 8 µM | 10,000 compounds, 55% hits; in the data active means inhibition above about 40%
Full FLuc ctr: full-length luciferase inhibition in Mdm2/MdmX counter-screen; 6,200 compounds, 77% hits; SaOS-2 full-length luciferase counterscreen, luminescence; inhibition, % at 8 µM; shares compounds with Mdm2 MdmX PPI; AID 504607;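 active means mean inhibition at 8 µM reaching about 37%, which flags the compound as non-specific, limit read from the data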;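 further: p53-null SaOS-2 cells with luciferase driven by a doxycycline-inducible promoter; compound on cells about two nights before reading with doxycycline added after day one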
Active calls of the source: *. In the library only some 4.8% were active in any assay of this set; here they are far more common.

Screening CCCCn1c(NC(=O)c2ccccc2)nc2ccccc21 returned SKKanGAS inh 41, Beta cell apopt 52, UPR XBP1 act -3, CSC inhib 15, Mdm2 MdmX PPI 44 and UPR CHOP act -1.
Screening CC(NC(=O)Cn1cc(Br)c([N+](=O)[O-])n1)c1ccccc1 (stereo not drawn) returned SKKanGAS inh 5, Beta cell apopt 0, UPR XBP1 act -5, CSC inhib 0, Mdm2 MdmX PPI 14 and UPR CHOP act 1.
`CN(C)c1ccc(NC2=C(Cl)C(=O)c3ccccc3C2=O)cc1` gave Beta cell apopt -21, UPR XBP1 act 0, CSC inhib 147*, Mdm2 MdmX PPI 100*, UPR CHOP act 26, Mdm2 MdmX conf 99* and Full FLuc ctr 2.
Cc1nc2ccccc2c(=O)n1/N=C/c1c(O)ccc2oc3c(c12)CCCC3 was read as SKKanGAS inh 22, Beta cell apopt 93*, UPR XBP1 act 14, CSC inhib 82*, Mdm2 MdmX PPI 63*, UPR CHOP act 2, Mdm2 MdmX conf 38 and Full FLuc ctr 50*.
`Cc1cc(=O)[nH]c(SCC(=O)Nc2c(C)n(C)n(-c3ccccc3)c2=O)c1C#N` gave Beta cell apopt 5, UPR XBP1 act 0, CSC inhib -13, Mdm2 MdmX PPI -17 and UPR CHOP act 0.
Screening O=C1c2ccc3c4c(ccc(c24)C(=O)N1c1ccc(O)cc1)C(=O)N(c1ccc(O)cc1)C3=O returned SKKanGAS inh inconclusive, Beta cell apopt 68, UPR XBP1 act -1, CSC inhib -11, Mdm2 MdmX PPI 63*, UPR CHOP act 0 and Mdm2 MdmX conf 17.
For COc1cccc2cc(C(=O)NCCN3CCOCC3)c(=O)oc12 the results were SKKanGAS inh -4, Beta cell apopt -3, UPR XBP1 act 5, CSC inhib -17, Mdm2 MdmX PPI -26 and UPR CHOP act 0.
For O=C(Nc1ccccc1NC(=O)c1c(F)c(F)c(F)c(F)c1F)c1c(F)c(F)c(F)c(F)c1F the results were SKKanGAS inh 2, Beta cell apopt 0, UPR XBP1 act -1, CSC inhib 10, Mdm2 MdmX PPI 54*, UPR CHOP act 2, Mdm2 MdmX conf 32 and Full FLuc ctr 41*.
For Cc1ccc(C(=O)NCCN2C3=NC[C@H](C(C)C)N3C[C@H]2Cc2ccc(O)cc2)cc1Br the results were SKKanGAS inh -3, Beta cell apopt 7, UPR XBP1 act -3, CSC inhib 14, Mdm2 MdmX PPI 41 and UPR CHOP act -1.
`CC(C)Cc1ccc(S(=O)(=O)NCC2CCCO2)cc1` (stereo not drawn) gave SKKanGAS inh 8, UPR XBP1 act -5, CSC inhib -2, Mdm2 MdmX PPI -7 and UPR CHOP act 1.
CCc1c(C#N)c(SCCC(=O)Nc2ccc(F)cc2)nc2c1C(=O)CC(C)(C)C2 was read as SKKanGAS inh 31, Beta cell apopt -6, UPR XBP1 act -3, CSC inhib 36, Mdm2 MdmX PPI 56*, UPR CHOP act 0 and Mdm2 MdmX conf 11.
For Cc1ccc(-c2cc(-c3ccc(C)o3)nc(N)c2C#N)cc1 the results were SKKanGAS inh 6, Beta cell apopt -8, UPR XBP1 act -7, CSC inhib 2, Mdm2 MdmX PPI 0 and UPR CHOP act -2.
For O=C(Cc1ccc(Cl)cc1)Nc1ccc(-c2cc3ccccc3oc2=O)c(Cl)c1 the results were SKKanGAS inh 23, Beta cell apopt 25, UPR XBP1 act 0, CSC inhib 82*, Mdm2 MdmX PPI 59*, UPR CHOP act -1, Mdm2 MdmX conf 62* and Full FLuc ctr 52*.
`Cc1cc(N2CCC(C)CC2)n2ncc(-c3ccccc3)c2n1` gave SKKanGAS inh -2, Beta cell apopt 5, UPR XBP1 act -5, CSC inhib -12, Mdm2 MdmX PPI 3 and UPR CHOP act 2.
`CC(C)c1ccccc1NC(=O)COc1ccc(C(=O)NCCc2ccccc2)cc1` gave SKKanGAS inh 0, Beta cell apopt 25, UPR XBP1 act -1, CSC inhib 3, Mdm2 MdmX PPI 17 and UPR CHOP act -1.
Screening CCCCCCCCCn1ccc(=N)cc1 returned SKKanGAS inh 5, Beta cell apopt 116*, UPR XBP1 act 7, CSC inhib 7, Mdm2 MdmX PPI 91*, UPR CHOP act 11, Mdm2 MdmX conf 81* and Full FLuc ctr 24.
Screening Nc1cccc2c1C(=O)N(C(=O)/C=C/c1cccc(F)c1)C2=O returned SKKanGAS inh 3, Beta cell apopt -2, UPR XBP1 act 3, CSC inhib 25, Mdm2 MdmX PPI 56*, UPR CHOP act 14, Mdm2 MdmX conf 50* and Full FLuc ctr 65*.
`O=C(CCC1COc2ccccc2O1)Nc1ccc(Cl)cn1` (stereo not drawn) gave Beta cell apopt -8, UPR XBP1 act -2, CSC inhib 61, Mdm2 MdmX PPI 67*, UPR CHOP act 1, Mdm2 MdmX conf 45* and Full FLuc ctr 84*.
For CCOc1ccc(NC(=NCc2ccc3c(c2)OCO3)SC2CC(=O)N(c3ccc(OCC)cc3)C2=O)cc1 (stereo not drawn) the results were SKKanGAS inh 2, Beta cell apopt 19, UPR XBP1 act 18, CSC inhib 22, Mdm2 MdmX PPI 66*, UPR CHOP act 12, Mdm2 MdmX conf 63* and Full FLuc ctr 65*.
Screening N#Cc1ccccc1NC(=O)c1ccccc1OCC(=O)Nc1ccc2c(c1)oc1ccccc12 returned SKKanGAS inh 3, Beta cell apopt 5, UPR XBP1 act 0, CSC inhib 11, Mdm2 MdmX PPI 62*, UPR CHOP act -1 and Mdm2 MdmX conf 11.
`CC(C)[C@H](NC(=O)c1ccccc1Cl)C(=O)OCC(=O)NCc1ccc2c(c1)OCO2` gave Beta cell apopt -3, UPR XBP1 act 1, CSC inhib -15, Mdm2 MdmX PPI 11 and UPR CHOP act 0.
`COc1ccc(N(CC(=O)NCC2CCCO2)C(=O)CCC(=O)Nc2cc(C)on2)cc1OC` (stereo not drawn) gave SKKanGAS inh -3, Beta cell apopt -1, UPR XBP1 act -1, CSC inhib -7, Mdm2 MdmX PPI 20 and UPR CHOP act 0.
Screening Cc1cc(NC(=O)C2CCN(C(=O)c3ccco3)CC2)ccc1Br returned SKKanGAS inh 3, UPR XBP1 act -3, CSC inhib 0, Mdm2 MdmX PPI 18 and UPR CHOP act 1.

Screens as filed in PubChem.
